# Bioassay records: PubChem BioAssay, Sanford-Burnham Center for Chemical Genomics
# mIAP inh – inhibitors of mouse IAP, primary screen, biochemical, luminescence, uHTS | intestinal alkaline phosphatase [Mus musculus] | purified mouse IAP, CDP-Star luminescence, 30 min | inhibition, % at 10 µM | hit rate 0.2% among 330,000 | AID 2806, 2010;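 active = inhibition of at least 40% at 10 µM in the primary screen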;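 note: plate controls were DMSO with enzyme for no effect and no enzyme wells for full effect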
# hIAP act – human IAP activators, primary screen, biochemical, luminescence, uHTS. AID 2524, 2010. purified human IAP, CDP-Star luminescence, 30 min; active compounds read high; 1 = vehicle-only enzyme, 0 = enzyme-free background. activation factor at 10 µM. Intestinal-type alkaline phosphatase (Homo sapiens), P09923. hit rate 0.16% among 330,000;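 active = activation factor of the enzyme at least 2-fold when tested at 20 µM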
# Target sequence (P09923 whole entry, looked up): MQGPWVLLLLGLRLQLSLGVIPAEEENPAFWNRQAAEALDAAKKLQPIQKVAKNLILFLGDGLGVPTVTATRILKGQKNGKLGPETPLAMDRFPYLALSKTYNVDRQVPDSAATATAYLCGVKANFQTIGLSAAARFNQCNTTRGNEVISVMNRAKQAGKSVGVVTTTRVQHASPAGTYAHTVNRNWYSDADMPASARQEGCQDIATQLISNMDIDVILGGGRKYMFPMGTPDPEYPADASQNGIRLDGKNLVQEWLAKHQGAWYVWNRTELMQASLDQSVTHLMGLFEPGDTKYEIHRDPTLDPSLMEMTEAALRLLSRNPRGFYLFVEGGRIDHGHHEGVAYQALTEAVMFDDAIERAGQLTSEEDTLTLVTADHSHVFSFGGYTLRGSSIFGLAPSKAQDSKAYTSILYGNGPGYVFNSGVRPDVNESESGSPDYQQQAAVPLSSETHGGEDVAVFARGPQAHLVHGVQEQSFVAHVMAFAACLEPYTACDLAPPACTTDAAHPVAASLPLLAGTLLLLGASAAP
# mIAP act – activators of mouse IAP, primary screen, biochemical, luminescence, uHTS. muIAP, CDP-Star luminescence, 30 min; active compounds read high; 1 = vehicle-only enzyme signal, 0 = enzyme-free wells. activation factor at 10 µM. hit rate 0.24% among 330,000;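 active = activation factor of at least 2 at 20 µM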
#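 System: mouse IAP enzyme. Reagent: CDP-Star chemiluminescent phosphatase substrate. Benchmarks: DMSO wells, no-enzyme wells. Times: 30 min enzyme-substrate-compound incubation at room temperature. Detection: luminescence from enzymatic CDP-Star hydrolysis. Doses: test compounds delivered from DMSO solution.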
# bIAP activator – bovine intestinal alkaline phosphatase activators, primary screen, biochemical, bovine IAP, CDP-star luminescence; purified bovine IAP, 30 min; active compounds read high; fold of DMSO-control signal, blank-subtracted; AID 1016, 2008; activation factor at 20 µM; hit rate 0.17% among 200,000;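 active = activation factor of 2 or more at 20 µM, a signal rise over negative controls twice the positive control's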
# bIAP inhibitor – bovine intestinal alkaline phosphatase inhibitors, primary screen, selectivity assay for TNAP inhibitor project, biochemical, bovine IAP, CDP-star luminescence; alkaline phosphatase, intestinal [Bos taurus]; purified bovine IAP, 30 min; inhibition, % at 20 µM; 190,000 tested, under 10 active; AID 1019, 2008;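 active = over 50% inhibition of intestinal alkaline phosphatase at 20 µM in the single-dose screen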
#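 Incubation: 30 min reaction at room temperature / Material: purified bovine intestinal alkaline phosphatase (IAP) enzyme / Input: enzyme at 1/65,000,000 dilution / Dosing: 20 µM single dose / Signal: CDP-star luminescence signal / Reagent: CDP-star chemiluminescent phosphatase substrate, 30 µM final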
# hIAP inh – human IAP inhibitors, primary screen, biochemical, luminescence, uHTS. purified IAP, CDP-Star luminescence, 30 min. inhibition, % at 10 µM. hit rate 0.12% among 330,000. AID 2544, 2010;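 active = inhibition reaching a set limit with compound at 10 µM in the primary screen, cut at about 35% in these data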;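 note: plate controls were DMSO wells with enzyme for no effect and no-enzyme buffer wells for full effect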
# mIAP inh confirm – inhibitors of mouse IAP, confirmation, biochemical, luminescence, single concentration; shares compounds with mIAP inh; purified mouse IAP, CDP-Star luminescence, 30 min; inhibition, % at 10 µM; hit rate 4.7% among 11,000; AID 434971, 2010;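 active = inhibition of at least 40% at 10 µM in either of the two replicates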;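 note: plate controls were DMSO wells with enzyme for no effect and buffer wells lacking enzyme for full effect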
# Numbers without * were called inactive; nt = no result given. This is a sample that favours compounds with a hit; in the whole collection about 0.72% have one here.
SMILES,mIAP inh,hIAP act,mIAP act,bIAP activator,bIAP inhibitor,hIAP inh,mIAP inh confirm
COC(=O)c1ccc(Nc2c([N+](=O)[O-])ccc3nonc23)cc1,13,0.86,0.87,nt,nt,14,nt
O=C(CCc1ccncc1)NC1CCCc2c1cnn2-c1cc(F)cc(F)c1 (stereo unspecified),-5,1.2,1.1,nt,nt,-16,nt
O=S(=O)(N1CCCCCC1)N1CCN(S(=O)(=O)N2CCCCC2)CC1,-1,0.83,1,0.9,6,17,nt
O=C(/C=C/c1ccco1)NC(=S)Nc1cccc(C(=O)O)c1,48*,0.83,0.52,nt,nt,17,63*
CC1CCN(c2ccccc2NC(=S)NC(=O)C(C)(C)C)CC1,-1,1,1,0.9,6,-2,nt
Cc1cc(C)cc(NC(=O)Nc2ccc(-n3ccc(C(F)(F)F)n3)cc2)c1,-288,1.2,3.9*,nt,nt,-16,-136
COc1ccccc1[C@H]1C(c2ccccc2)=NN(c2ccccc2)[C@@H]1CO,-116,nt,2.2*,nt,nt,nt,-99
O=C(Nc1nc(-c2ccco2)c(-c2ccco2)s1)c1ccc(F)cc1F,51*,0.92,0.49,nt,nt,8,60*
COc1ccc(S(=O)(=O)/N=C2/NC(=O)/C(=C\c3ccco3)S2)cc1,58*,0.98,0.42,1.4,-41,2,64*
O=C(NCc1ccc(F)cc1)C1CCN(S(=O)(=O)c2ccc3c(c2)OCCCO3)CC1,-14,1,1.1,0.7,29,0,nt
O=C(CN1C(=O)/C(=C/c2ccccc2)SC1=S)NNC(=O)c1ccccc1O,41*,1.6,0.59,1,-3,-58,43*
Cc1cc(/C=C2\SC(=S)NC2=O)c(C)[nH]1,70*,0.73,0.3,0.9,6,26,87*
O=C(COC(=O)c1ccccc1)Nc1ncc([N+](=O)[O-])s1,67*,1,0.33,nt,nt,-1,72*
O=c1c(O)cccc2cc(O)c(O)c(O)c12,61*,1.1,0.39,nt,nt,-14,74*
CC(C)Oc1ccc(C(=O)Nc2cccc(S(=O)(=O)N3CCCC3)c2)cc1,-20,1.1,1.2,nt,nt,-10,nt
Cn1cnnc1SCC(=O)Nc1sc2c(c1C(N)=O)CCC2,57*,0.86,0.43,1,1,14,54*
O=c1[nH]c2ccc(S(=O)(=O)N3CCCCC3)cc2o1,80*,0.96,0.2,0.9,11,4,74*
O=C(CCNS(=O)(=O)c1ccccc1)NNC(=O)c1csc(N2CCOCC2)n1,19,1.9,0.81,nt,nt,-91,nt
CCCC1=NN2C(=N)/C(=C\c3ccc(SCc4ccco4)o3)C(=O)N=C2S1,57*,0.89,0.43,0.8,17,11,70*
O=C(NCCCCc1ccccc1)NC[C@@H]1CC[C@@H](Cc2ccc(-c3ccccc3)cc2)O1,-371,nt,4.8*,nt,nt,nt,-344
O=C(O)/C=C/S(=O)(=O)c1ccc2ccccc2c1,11,1.1,0.89,nt,nt,-9,nt
O=C1/C(=C/c2ccco2)SC(=S)N1CC1CCCO1 (stereo unspecified),48*,0.86,0.52,nt,nt,14,54*
Cc1noc(C)c1S(=O)(=O)Nc1ccc(C(C)C)cc1,4,1.1,0.96,nt,nt,-7,nt
C#CCOCCOCCOCCNc1nc(N2CCOCC2)nc(N2CCN(C(=O)CCCCCCCCCCNC(=O)[C@@H]([C@H](C)CC)n3cc(CCCCCN)nn3)CC2)n1,-69,1.1,1.7,nt,nt,-8,nt
COc1cc(/C=C2/SC(=S)N(Cc3ccccc3)C2=O)ccc1O,28,0.96,0.72,nt,nt,4,nt
SMILES,mIAP inh,hIAP act,mIAP act,bIAP activator,bIAP inhibitor,hIAP inh,mIAP inh confirm
Cc1occc1-c1nnc(SCC(=O)NC2CCCCC2C)o1 (stereo unspecified),4,1,0.96,nt,nt,-2,nt
O=C1CC(c2ccc(O)c(O)c2)Oc2c1ccc(O)c2O (stereo unspecified),78*,0.72,0.22,nt,nt,28,81*
COc1ccc(NC(=S)NC(=O)/C=C/c2ccco2)c(OC)c1,9,0.89,0.91,nt,nt,11,nt
CN(CCO)c1ccc(C=NNc2ccc([N+](=O)[O-])cc2S(=O)(=O)Nc2ccccc2C(=O)O)cc1,46*,0.97,0.54,nt,nt,2,46*
Oc1ccc(-c2cn3c(n2)SCC3)cc1O,61*,0.94,0.39,0.7,27,6,92*
CN(CC(=O)Nc1ccc(F)c(F)c1F)C(=O)C1CCCC1,-4,1.1,1,nt,nt,-9,nt
COc1ccccc1C(=O)NC(=O)Cn1nc(C)c([N+](=O)[O-])c1C,-4,1.1,1,nt,nt,-13,nt
CC1CCN(CCC(=O)Nc2ccc(F)c(F)c2)CC1,-3,1.2,1,nt,nt,-21,nt
Cc1ccc(SCC(=O)Nc2ccc(F)cc2[N+](=O)[O-])cc1C,13,0.79,0.87,1.1,-6,21,nt
O=C(NNC(=O)c1ccc(O)cc1O)c1ccc(-c2ccccc2)cc1,43*,1.4,0.57,nt,nt,-42,40*
S=C(NCCc1ccccc1)Nc1ccccc1Cl,2,0.96,0.98,1.1,-14,4,nt
COc1ccc(/C=N/N2C(=O)CSC2=S)cc1,47*,1,0.53,1.2,-16,-3,60*
COc1ccc([C@H]2CC(=O)c3c(O)cc(O)cc3O2)cc1O,8,1.1,0.92,nt,nt,-8,nt
COc1ccc(CN(CC2CCC(C(=O)O)CC2)C(=S)Nc2ccccc2OC)cc1 (stereo unspecified),5,1,0.95,1.1,-7,-3,nt
Cc1cc(/C=C2\SC(=S)NC2=O)c(C)n1-c1cccc(O)c1,76*,0.88,0.24,nt,nt,12,75*
COC(=O)Cc1nnc(SCC(=O)Nc2ccccc2)c2ccccc12,3,1,0.97,nt,nt,-2,nt
CCOc1cc(/C=N/Nc2nc(-c3cccs3)c(NC(C)=O)s2)ccc1O,41*,0.86,0.59,nt,nt,14,44*
COc1ccc(CNC(=O)Nc2cccc(C(F)(F)F)c2)cc1OC,-116,1.2,2.2*,1,-3,-18,-121
NC(=S)N/N=C1\c2ccccc2-c2c(C(=O)O)cccc21,0,1.2,1,nt,nt,-21,nt
Cc1ccc(CNC(=O)Nc2ccccc2)c(C)c1,-36,1.2,1.4,nt,nt,-16,nt
Cc1ccc(C)c(NC(=O)c2cc(-c3cc(C)c(C)cc3O)n[nH]2)c1,-30,1.9,1.3,nt,nt,-92,nt
Cc1nnc(NC(=O)CSc2nnc(C)c(=O)n2N)s1,1,1.2,0.99,nt,nt,-16,nt
